Reference: PubChem BioAssay AID1451 (NMMLSC, 2008)
The list shows a part of the results. Activity calls are given as the source filed them.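 Rule for the calls: active = inhibition of pump activity above 50%; inactive = the rest.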

Biological target: ATP-dependent translocase ABCB1 (Homo sapiens) (UniProt P08183)
Experiment: blockers of ABCB1-mediated dye efflux – cell-based, single point, ABCG2 counter-screen, confirmation (AID 1451);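 note: 0% = DMSO and 100% = nicardipine full pump inhibition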
Conditions: CCRF-Adr cells, JC-1 efflux, flow cytometry; at 6.6 µM; stronger effect = higher value
Summary of the method: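 Material: ABCB1-expressing CCRF-Adr cells. Quantity: 3 million cells per mL final in well. Reagent: JC-1 fluorescent efflux-pump substrate. Compound: single test-compound dose, 6.6 µM final. Schedule: 10 min exposure, 25 °C. Measured by: flow cytometry, 530 nm emission. Controls: nicardipine as high control, DMSO as low control.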

Sequence of ATP-dependent translocase ABCB1 (Homo sapiens) (P08183 whole entry, looked up): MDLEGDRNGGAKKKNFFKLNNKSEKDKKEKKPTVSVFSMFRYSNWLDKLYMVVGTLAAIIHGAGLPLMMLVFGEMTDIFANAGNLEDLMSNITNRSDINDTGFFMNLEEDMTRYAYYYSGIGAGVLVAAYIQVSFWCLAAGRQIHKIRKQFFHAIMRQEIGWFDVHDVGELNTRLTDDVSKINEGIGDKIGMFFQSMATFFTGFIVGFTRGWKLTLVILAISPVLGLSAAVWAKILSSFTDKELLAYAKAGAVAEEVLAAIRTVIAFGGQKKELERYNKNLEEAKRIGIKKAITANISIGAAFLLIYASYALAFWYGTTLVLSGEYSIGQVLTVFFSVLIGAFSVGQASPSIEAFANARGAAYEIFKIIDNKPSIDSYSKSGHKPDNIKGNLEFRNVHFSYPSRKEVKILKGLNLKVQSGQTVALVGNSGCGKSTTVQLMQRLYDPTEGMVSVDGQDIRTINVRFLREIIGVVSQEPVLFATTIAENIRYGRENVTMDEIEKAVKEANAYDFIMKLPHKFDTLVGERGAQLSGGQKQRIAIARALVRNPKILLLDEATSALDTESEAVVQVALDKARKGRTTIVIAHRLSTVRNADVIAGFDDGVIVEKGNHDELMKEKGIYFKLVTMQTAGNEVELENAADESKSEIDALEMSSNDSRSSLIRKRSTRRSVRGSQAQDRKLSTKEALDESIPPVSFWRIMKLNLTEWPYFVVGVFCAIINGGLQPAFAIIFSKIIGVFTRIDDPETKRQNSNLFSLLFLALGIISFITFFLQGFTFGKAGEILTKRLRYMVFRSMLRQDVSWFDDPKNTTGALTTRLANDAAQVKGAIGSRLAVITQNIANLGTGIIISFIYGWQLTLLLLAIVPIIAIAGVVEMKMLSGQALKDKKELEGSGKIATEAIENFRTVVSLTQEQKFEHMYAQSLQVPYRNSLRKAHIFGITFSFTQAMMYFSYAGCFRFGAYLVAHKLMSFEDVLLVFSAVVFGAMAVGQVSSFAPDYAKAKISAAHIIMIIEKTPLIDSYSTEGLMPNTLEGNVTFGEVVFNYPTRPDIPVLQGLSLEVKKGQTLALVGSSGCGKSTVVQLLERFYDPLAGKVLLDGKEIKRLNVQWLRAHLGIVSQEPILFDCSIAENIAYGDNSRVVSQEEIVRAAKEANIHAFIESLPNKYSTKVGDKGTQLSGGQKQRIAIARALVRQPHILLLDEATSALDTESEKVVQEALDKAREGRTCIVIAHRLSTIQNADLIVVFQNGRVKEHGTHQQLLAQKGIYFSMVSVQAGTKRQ

| Compound | inhibition |
| --- | --- |
| CCOCC(=O)Nc1sc2c(c1C(=O)OCC)CCCC2 | 2.32% (inactive) |
| Cc1cccc2cc(CN(Cc3cccs3)C(c3nnnn3C3CCCC3)C(C)C)c(=O)[nH]c12 (stereo not drawn) | 61.6% (active) |
| O=C(Cc1c[nH]c2ccccc12)N/N=C/c1cccc(F)c1 | -0.99% (inactive) |
| CCOC(=O)c1sc(NC(=O)CSc2nnc(-c3ccco3)o2)c(C(=O)OCC)c1C | 15.2% (inactive) |
| COc1ccc(-n2c(C)cc(C(=O)COC(=O)c3cc(OC)c(OC)cc3NC(=O)c3cccs3)c2C)cc1 | 3% (inactive) |
| COc1cccc(NC(=O)c2ccc(Cn3cc([N+](=O)[O-])cn3)o2)c1 | -0.63% (inactive) |
| CCN1/C(=C/c2ccc3ccc(C)cc3[n+]2CC)Sc2ccccc21 | -9.15% (inactive) |
| Cc1c(CCOC(=O)CC23CC4CC(CC(C)(C4)C2)C3)sc[n+]1Cc1ccc([N+](=O)[O-])cc1 | 0.26% (inactive) |
| Cc1ccc(-n2c(SCC(=O)Nc3ncc(Cl)cc3Cl)nc3ccccc32)cc1 | 41.2% (inactive) |
| Cc1ccc(OCC(O)CN2CCN(CC(O)COc3ccc(C)cc3Cl)CC2)c(Cl)c1 (stereo not drawn) | 17.1% (inactive) |
| C/C(=N\Nc1ncc(Cl)cc1Cl)c1ccc(S(=O)(=O)NCc2ccco2)cc1 | 1.61% (inactive) |
| C=CCn1c(SCCOc2ccc(OC)cc2)nnc1C(NC(=O)c1ccc(OC)cc1)C(C)C (stereo not drawn) | 23.6% (inactive) |
| COc1ccc(C)cc1NC(=O)C(Sc1ccccc1)c1ccccc1 (stereo not drawn) | 3.76% (inactive) |
